Measured values from article PMC11316633 (European journal of medicinal chemistry, 2024).
One block for each compound: values may come before it.

Legend:
SUDHL5 cells = assay: CellTiter-Glo proliferation assay, SUDHL5; assay type: cell-based; conditions: SUDHL5, 72h
Method in brief: (§1)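 Cells were grown in RPMI 1640 with 10% heat-inactivated FBS and penicillin/streptomycin at 37 °C and 5% CO2, and tested mycoplasma-negative. They were seeded at 10^4/ml and treated in triplicate. Compounds were dispensed by robot from 10 mM or 1 mM stocks, with DMSO equalised across wells. A non-degrading analogue and the parent inhibitor served as controls. After 72 h, CellTiter-Glo was added for 10–15 min at room temperature and luminescence was read.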

Molt4 cells = assay: CellTiter-Glo proliferation assay, Molt4; assay type: cell-based; conditions: Molt4, 72h
Method in brief: as §1

Jurkat cells = assay: CellTiter-Glo proliferation assay, Jurkat; assay type: cell-based, human; conditions: 72h
Method in brief: as §1

CDK7 [1] = target: T1, CDK7 (Homo sapiens, UniProt P50613); assay: Immunoblot analysis of CDK7 degradation in Jurkat cells; assay type: cell-based
Method in brief: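 Jurkat cells received test compound at 0.1 or 1 μM for 16 h, 0.1 μM for 0.5–24 h, or a concentration series for 6 h. Other arms were pretreated 2 h with MG132, MLN-4924, parent CDK7 inhibitor or VHL ligand, or used VHL-knockout Jurkat (6 h). Blots: RIPA lysis, 4–20% SDS-PAGE, nitrocellulose, anti-CDK7 1:1000, β-actin 1:5000, IRDye secondaries. Mean ± SEM of three biological replicates.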

A549 cells = assay: CellTiter-Glo proliferation assay, A549; assay type: cell-based; conditions: A549, 72h
Method in brief: as §1

OVCAR3 cells = assay: CellTiter-Glo proliferation assay, OVCAR3; assay type: cell-based; conditions: OVCAR3, 72h
Method in brief: as §1

CDK7/Cyclin H/MNAT1 = CDK7/Cyclin H/MNAT1 (Homo sapiens, UniProt P50613); assay: Adapta Eu kinase assay; assay type: biochemical
Method in brief: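 CDK7/Cyclin H/MNAT1 complex tested by an outside contract service in Adapta Eu format, with ATP at its Km concentration.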

[2] = Mouse pharmacokinetic study; assay type: in vivo, mice
OVCAR3 cells proteome = assay: Multiplexed quantitative mass-spectrometry-based proteomics in OVCAR3 cells; assay type: cell-based, human; conditions: OVCAR3, 0.1 μM, 6 h
Method in brief: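 OVCAR3 cells in triplicate plates adhered 24 h, then received 0.1 μM test compound or DMSO for 6 h. Lysis was in 2% SDS buffer, followed by 5 mM DTT (37 °C, 1 h) and 15 mM iodoacetamide. Lys-C then trypsin (each 1:75) digested the samples. 150 μg per sample was TMT18-labelled, fractionated at pH 8, and quantified by SPS-MS3 on an Orbitrap. Target-decoy SEQUEST search; peptides with TMT sum >200 and isolation specificity >0.7 kept.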

MAT1 = assay: Western blotting analysis of MAT1 in OVCAR3 and Jurkat cells; assay type: cell-based; conditions: Western blot, 6 h
Method in brief: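 OVCAR3 and Jurkat cells were exposed to test compound for 6 h. RIPA lysates were BCA-equalised, resolved on 4–20% SDS-PAGE, and transferred to nitrocellulose. Blots were probed overnight at 4 °C for MAT1, Cyclin H and CDK7 (each 1:1000) plus β-actin (1:5000), then with IRDye secondaries for 1 h at room temperature, and imaged by infrared scanning.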

LONRF2 = assay: Western blot of LONRF2; assay type: cell-based; conditions: 0.1 to 5 μM
Method in brief: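 Immunoblot with anti-LONRF2 1:1000 overnight at 4 °C and β-actin 1:5000 as loading control. RIPA lysates with protease/phosphatase inhibitors were BCA-equalised, run on 4–20% SDS-PAGE, and transferred to nitrocellulose. IRDye secondaries were applied for 1 h at room temperature, followed by infrared scanning.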

CDK7 [3] = target: T1, CDK7; assay: Immunoblot analysis of CDK7 degradation in different cell lines; assay type: cell-based; conditions: 6 h
Method in brief: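 Cell lines grown in RPMI 1640/10% FBS were exposed to test compound for 6 h. Lysis was in ice-cold RIPA (pH 7.4) with protease/phosphatase inhibitors, with BCA-equalised loading. Proteins were run on 4–20% SDS-PAGE and transferred to nitrocellulose. Blots were probed overnight at 4 °C with anti-CDK7 1:1000 and β-actin 1:5000, then with IRDye secondaries for 1 h at room temperature, and scanned by infrared imaging.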

[4] = Tolerability during mouse PK study; assay type: in vivo; conditions: mice
[5] = tested on: CDK1, 2, 4, 5, 6, 8 and 9; assay: Western blotting analysis of other CDKs in Jurkat cells; assay type: cell-based, human; conditions: 0.1 to 0.5 μM, 6 hours
Method in brief: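 Jurkat cells were exposed to test compound at 0.1–0.5 μM for 6 h. Lysis was in ice-cold RIPA (pH 7.4) with protease and phosphatase inhibitors, with BCA protein quantitation. Samples were boiled 10 min at 95 °C, run on 4–20% SDS-PAGE, and transferred to nitrocellulose. Primary antibodies were applied overnight at 4 °C, then IRDye secondaries for 1 h at room temperature, with infrared detection.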

[6] = Jurkat cells, 0.1 μM or 1 μM, 16 h, Western blot

T1 sequence (P50613 2-346 limits assumed): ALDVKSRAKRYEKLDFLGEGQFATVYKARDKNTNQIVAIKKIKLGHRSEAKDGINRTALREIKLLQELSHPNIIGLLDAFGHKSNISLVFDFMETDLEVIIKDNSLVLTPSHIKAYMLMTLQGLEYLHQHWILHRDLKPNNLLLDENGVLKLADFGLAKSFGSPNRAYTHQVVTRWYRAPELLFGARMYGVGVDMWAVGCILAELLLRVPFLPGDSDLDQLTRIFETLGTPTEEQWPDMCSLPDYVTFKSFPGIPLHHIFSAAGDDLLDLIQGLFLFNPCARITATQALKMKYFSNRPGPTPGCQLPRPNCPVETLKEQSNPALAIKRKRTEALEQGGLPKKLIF
T1 sequence (P51946 whole entry partner): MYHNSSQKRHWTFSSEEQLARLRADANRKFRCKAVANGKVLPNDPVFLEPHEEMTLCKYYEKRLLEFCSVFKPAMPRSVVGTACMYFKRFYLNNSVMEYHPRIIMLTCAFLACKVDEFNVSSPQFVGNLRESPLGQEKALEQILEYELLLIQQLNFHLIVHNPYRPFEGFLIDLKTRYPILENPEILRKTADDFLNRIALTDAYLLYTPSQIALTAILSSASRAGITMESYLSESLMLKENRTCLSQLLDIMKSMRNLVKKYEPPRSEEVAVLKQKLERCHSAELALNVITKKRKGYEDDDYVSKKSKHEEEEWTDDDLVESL
T1 sequence (P51948 whole entry partner): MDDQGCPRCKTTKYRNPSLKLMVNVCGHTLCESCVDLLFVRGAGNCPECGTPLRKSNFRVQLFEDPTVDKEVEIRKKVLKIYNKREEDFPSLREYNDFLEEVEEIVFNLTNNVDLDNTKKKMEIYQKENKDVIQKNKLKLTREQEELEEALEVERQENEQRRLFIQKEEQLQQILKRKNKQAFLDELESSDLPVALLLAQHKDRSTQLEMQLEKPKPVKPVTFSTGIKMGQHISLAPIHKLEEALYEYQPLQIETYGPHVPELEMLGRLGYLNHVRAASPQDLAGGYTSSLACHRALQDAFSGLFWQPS
Sequence of CDK7/Cyclin H/MNAT1 (P50613 whole entry): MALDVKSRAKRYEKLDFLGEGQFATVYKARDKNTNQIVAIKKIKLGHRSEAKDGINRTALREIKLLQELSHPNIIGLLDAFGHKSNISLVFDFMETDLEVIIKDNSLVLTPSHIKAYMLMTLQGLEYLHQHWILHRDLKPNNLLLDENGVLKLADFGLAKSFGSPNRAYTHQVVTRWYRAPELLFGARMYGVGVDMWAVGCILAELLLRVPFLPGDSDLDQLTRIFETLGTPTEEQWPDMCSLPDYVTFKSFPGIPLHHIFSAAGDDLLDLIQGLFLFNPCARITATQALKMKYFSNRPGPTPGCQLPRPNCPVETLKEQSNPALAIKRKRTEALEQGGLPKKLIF
Sequence of CDK7/Cyclin H/MNAT1 (P51946 whole entry partner): as the sequence (P51946 whole entry partner) above
Sequence of CDK7/Cyclin H/MNAT1 (P51948 whole entry partner): as the sequence (P51948 whole entry partner) above

IC50 (CDK7/Cyclin H/MNAT1): 21.1 nM
SMILES: Cc1ncsc1-c1ccc([C@H](C)NC(=O)[C@@H]2C[C@H](O)CN2C(=O)[C@@H](NC(=O)CCCC#Cc2ccc(C(=O)Nc3n[nH]c4c3CN(C(=O)N[C@H](CN(C)C)c3ccccc3)C4(C)C)cc2)C(C)(C)C)cc1 [Compound 17-Neg, N-((S)-2-(dimethylamino)-1-phenylethyl)-3-(4-(6-(((S)-1-((2S,4S)-4-hydroxy-2-(((S)-1-(4-(4-methylthiazol-5-yl)phenyl)ethyl)carbamoyl)pyrrolidin-1-yl)-3,3-dimethyl-1-oxobutan-2-yl)amino)-6-oxohex-1-yn-1-yl)benzamido)-6,6-dimethyl-4,6-dihydropyrrolo[3,4-c]pyrazole-5(1H)-carboxamide]
antiproliferative effect (in words) (SUDHL5 cells): much weaker antiproliferative effect | antiproliferative effect (in words) (Molt4 cells): much weaker antiproliferative effect | anti-proliferative effect (in words) (Jurkat cells): much weaker anti-proliferative effect | level of CDK7 protein (CDK7 [1]; Jurkat cells, 6 h, negative control): fails to reduce the level of CDK7 protein | antiproliferative effect (in words) (A549 cells): much weaker antiproliferative effect | antiproliferative effect (in words) (OVCAR3 cells): much weaker antiproliferative effect

SMILES: Cc1ncsc1-c1ccc([C@H](C)NC(=O)[C@@H]2C[C@@H](O)CN2C(=O)[C@@H](NC(=O)CCCC#Cc2ccc(C(=O)Nc3n[nH]c4c3CN(C(=O)N[C@H](CN(C)C)c3ccccc3)C4(C)C)cc2)C(C)(C)C)cc1 [Compound 17, N-((S)-2-(dimethylamino)-1-phenylethyl)-3-(4-(6-(((S)-1-((2S,4R)-4-hydroxy-2-(((S)-1-(4-(4-methylthiazol-5-yl)phenyl)ethyl)carbamoyl)pyrrolidin-1-yl)-3,3-dimethyl-1-oxobutan-2-yl)amino)-6-oxohex-1-yn-1-yl)benzamido)-6,6-dimethyl-4,6-dihydropyrrolo[3,4-c]pyrazole-5(1H)-carboxamide]
concentration at 6 h ([2]; male, CD1, mouse, plasma, ip, 10 mg/kg): 1490 nM | clearance ([2]; mice, IV 3 mg/kg and IP 10 mg/kg): low clearance | maximum plasma concentration ([2]; mice, single IP injection, 10 mg/kg): 3.39 µM | CDK7 abundance (proteomics) (OVCAR3 cells proteome): significantly downregulated | Cyclin H abundance (proteomics) (OVCAR3 cells proteome): significantly downregulated | number of significantly changed proteins (OVCAR3 cells proteome; 6538 proteins identified, 1.75-fold cutoff, p-value < 0.001, vs DMSO): only three significantly changed proteins were identified | MAT1 protein level (MAT1): dose-dependent downregulation | LONRF2 degradation (LONRF2): did not observed LONRF2 degradation | CDK7 degradation (in words) (CDK7 [1]; [6]): most effective degrader for CDK7 | reduction in CDK7 protein (CDK7 [1]; [6]): up to 95% | time at which degradation of CDK7 was observable (CDK7 [1]; Jurkat cells, 0.1 μM, time course up to 24 hours): ≤ 0.5 h | CDK7 degradation after pretreatment with MG132 or MLN-4924 (CDK7 [1]; Jurkat cells, 2 h pretreatment, then 17 for 6 h): rescued CDK7 degradation | hook effect (CDK7 [1]; Jurkat cells, 6 h, up to 5 μM): no hook effect was observed | CDK7 degradation, concentration dependence (CDK7 [1]; Jurkat cells, different concentrations, 6 h): efficiently induced CDK7 degradation in a dose-dependent manner | CDK7 degradation in cells lacking VHL (CDK7 [1]; VHL-knockout Jurkat cells vs wild-type, 6 h): completely abrogated | CDK7 degradation (CDK7 [3]; A549 lung adenocarcinoma cell line): Robust degradation | CDK7 degradation (CDK7 [3]; Molt4 T lymphoblast cell line): Robust degradation | CDK7 degradation (CDK7 [3]; OVCAR3 ovarian adenocarcinoma cell line): Robust degradation | CDK7 degradation (CDK7 [3]; SUDHL5 B-cell lymphoma cell line): Robust degradation | clinical signs ([4]; during the PK study): no clinical signs were observed | tolerability ([4]; single dose IV 3 mg/kg or IP 10 mg/kg): well tolerated | antiproliferative effect (in words) (OVCAR3 cells): efficacies comparable to its parental compound YKL-5–167 | protein levels of other CDK family members [5]: barely affected the protein levels
